ChEMBL document CHEMBL1136251, “Synthesis and biological evaluation of menthol-based derivatives as inhibitors of plasminogen activator inhibitor-1 (PAI-1)” (Bioorg Med Chem Lett, 2003)

What was measured:
[1] = biological target: T1, Plasminogen activator inhibitor 1 (Homo sapiens, UniProt P05121); assay: Plasminogen Activator Inhibitor-1 (PAI-1) activity was determined by inhibition of Urokinase-type plasminogen activator using primary assay
How it was run: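 Human recombinant PAI-1 (6 nM) preincubated with compound for 2 min at room temperature in 50 mM Tris-HCl, 150 mM NaCl, 2.5 mM CaCl2, 0.1% PEG 6000, pH 7.5. Human kidney urokinase (0.0175 units/mL) added for a further 2 min, then chromogenic substrate S2444. Rate of absorbance change read at 405 nm. Controls with uPA alone and uPA plus PAI-1 on each plate. IC50 taken from dose-response curve fit.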

[2] = Bioavailability in rat (cannulated) (dose 2 mg/kg); type: ADME, organism-based; conditions: in vivo
How it was run: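 Given intravenously and orally at 2 mg/kg to cannulated conscious rats. Vehicle: 94% PEG/2% 0.1HCl/4% EtOH solution.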

[3] = biological target: T1, Plasminogen activator inhibitor 1; assay: Plasminogen Activator Inhibitor-1 (PAI-1) activity was determined using plasma clot lysis assay; type: functional, cell-free
How it was run: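 Pooled human plasma diluted 1:3 in 150 mM NaCl, 2 mM CaCl2, 20 mM Hepes, pH 7.4. Clotting started with human thrombin (30 nM), with exogenous human tPA (4 nM) present. Lysis followed at 37 °C by absorbance at 405 nm.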

T1 sequence (P05121 whole entry): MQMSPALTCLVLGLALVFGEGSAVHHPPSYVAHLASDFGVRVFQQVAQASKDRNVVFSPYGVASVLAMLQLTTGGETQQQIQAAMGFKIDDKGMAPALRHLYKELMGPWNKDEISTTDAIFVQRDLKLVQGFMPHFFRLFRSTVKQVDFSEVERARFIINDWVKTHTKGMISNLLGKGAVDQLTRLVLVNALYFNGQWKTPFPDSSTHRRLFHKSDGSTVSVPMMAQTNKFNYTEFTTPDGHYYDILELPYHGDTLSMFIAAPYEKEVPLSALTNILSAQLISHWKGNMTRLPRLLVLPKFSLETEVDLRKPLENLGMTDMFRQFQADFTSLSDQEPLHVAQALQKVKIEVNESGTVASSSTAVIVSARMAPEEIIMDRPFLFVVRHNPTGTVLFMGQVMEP

Row | SMILES | IC50 [1] [nM] | bioavailability [2] [%] | IC50 [3] [nM]
1 | COc1cc(C(=O)O)c(Oc2c(CNc3ccc(CNC(=O)CO[C@@H]4C[C@H](C)CC[C@H]4C(C)C)cc3)c(O)cc(C)c2C(=O)O)c(O)c1C | 1800 |  | 
2 | CC(C)[C@@H]1CC[C@@H](C)C[C@H]1OCC(=O)Nc1cc(N2CCC(C(=O)O)CC2)ccc1[N+](=O)[O-] | 940 | < 10 | 10
3 | CC(C)[C@@H]1CC[C@@H](C)C[C@H]1OCC(=O)NCc1ccc(NCc2cccc(C(=O)O)c2)cc1 | 7800 |  | 
4 | CC(C)[C@@H]1CC[C@@H](C)C[C@H]1OCC(=O)Nc1cc(N[C@H]2CC[C@@H](C(=O)O)CC2)ccc1[N+](=O)[O-] | 900 |  | 
5 | CC(C)[C@@H]1CC[C@@H](C)C[C@H]1OCC(=O)Nc1cc(Oc2ccc(C(=O)O)cc2)ccc1[N+](=O)[O-] | 380 | 24 | 10
6 | COc1cc(C(=O)O)c2c(c1C)OC(=O)c1c(C)cc(O)c(CNc3ccc(NC(=O)CO[C@@H]4C[C@H](C)CC[C@H]4C(C)C)nc3)c1O2 | 530 |  | 
7 | COc1cc(C(=O)O)c2c(c1C)OC(=O)c1c(C)cc(O)c(CNc3cccc(CNC(=O)CO[C@@H]4C[C@H](C)CC[C@H]4C(C)C)c3)c1O2 | 1400 |  | 
8 | COc1ccc(Oc2cccc(F)c2CNc2ccc(CNC(=O)CO[C@@H]3C[C@H](C)CC[C@H]3C(C)C)cc2)c(C(=O)O)c1 | 1400 |  | 
9 | CC(C)[C@@H]1CC[C@@H](C)C[C@H]1OCC(=O)Nc1cc(Oc2ccc(C(=O)O)cn2)ccc1[N+](=O)[O-] | 2600 |  | 
10 | COc1cc(C(=O)O)c(Oc2c(CNc3ccc(CNC(=O)CO[C@@H]4C[C@H](C)CC[C@H]4C(C)C)cc3)c(O)cc(C)c2C(N)=O)c(O)c1C | 600 |  | 
11 | COc1cc(C(=O)O)c2c(c1C)OC(=O)c1c(C)cc(O)c(CNc3ccc(CNC(=O)CO[C@@H]4C[C@H](C)CC[C@H]4C(C)C)cc3)c1O2 | 1400 | 23 | 100
12 | COc1cc(C(=O)O)c2c(c1C)OC(=O)c1c(C)cc(O)c(CNc3ccc(CCNC(=O)CO[C@@H]4C[C@H](C)CC[C@H]4C(C)C)cc3)c1O2 | 3900 |  | 
13 | COc1cccc(CNc2ccc(CNC(=O)CO[C@@H]3C[C@H](C)CC[C@H]3C(C)C)cc2)c1Oc1ncccc1C(=O)O | 500 |  | 
14 | COc1cccc(CNc2ccc(CNC(=O)CO[C@@H]3C[C@H](C)CC[C@H]3C(C)C)cc2)c1Oc1ccc([N+](=O)[O-])cc1C(=O)O | 1200 | 94 | 100
15 | CC(C)[C@@H]1CC[C@@H](C)C[C@H]1OCC(=O)NCc1ccc(NCc2cc([N+](=O)[O-])ccc2Oc2cc(Oc3ccccc3)ccc2C(=O)O)cc1 | 2600 |  | 
16 | CCCN(Cc1ccc(NCc2c(O)cc(C)c3c2Oc2c(C(=O)O)cc(OC)c(C)c2OC3=O)cc1)C(=O)CO[C@@H]1C[C@H](C)CC[C@H]1C(C)C | 5000 |  | 
17 | CC(C)[C@@H]1CC[C@@H](C)C[C@H]1OCC(=O)NCc1ccc(NCc2cc([N+](=O)[O-])ccc2O)cc1 | 2700 |  | 

Row | SMILES | IC50 [1] [nM] | bioavailability [2] [%] | IC50 [3] [nM]
18 | CC(C)[C@@H]1CC[C@@H](C)C[C@H]1OCC(=O)NCc1ccc(NCc2c(F)cccc2Oc2c(O)cccc2C(=O)O)cc1 | 710 |  | 
19 | COc1ccc(Oc2ccccc2CNc2ccc(CNC(=O)CO[C@@H]3C[C@H](C)CC[C@H]3C(C)C)cc2)c(C(=O)O)c1 | 1400 |  | 
20 | CC(C)[C@@H]1CC[C@@H](C)C[C@H]1OCC(=O)NCc1ccc(NCc2ccccc2)cc1 | > 15000 |  | 
21 | COc1cccc(CNc2ccc(CNC(=O)CO[C@@H]3C[C@H](C)CC[C@H]3C(C)C)cc2)c1Oc1ccc(N)cc1C(=O)O | 700 |  | 
22 | CC(C)[C@@H]1CC[C@@H](C)C[C@H]1OCC(=O)NCc1ccc(NCc2ccc(C(=O)O)cc2)cc1 | 3200 |  | 
23 | CC(C)[C@@H]1CC[C@@H](C)C[C@H]1OCC(=O)Nc1cc(N[C@H]2CC[C@H](C(=O)O)CC2)ccc1[N+](=O)[O-] | 1100 |  | 
24 | CC(C)[C@@H]1CC[C@@H](C)C[C@H]1OCC(=O)Nc1cc(N2CCCC(C(=O)O)C2)ccc1[N+](=O)[O-] (some centres undefined) | 890 |  | 
25 | COc1cc(C(=O)O)c2c(c1C)OC(=O)c1c(C)cc(O)c(CNc3ccc(NC(=O)CO[C@@H]4C[C@H](C)CC[C@H]4C(C)C)cc3)c1O2 | 1100 |  | 
26 | CC(C)[C@@H]1CC[C@@H](C)C[C@H]1OCC(=O)Nc1cc(Oc2cccc(C(=O)O)c2)ccc1[N+](=O)[O-] | 400 | < 10 | 100
27 | CC(C)[C@@H]1CC[C@@H](C)C[C@H]1OCC(=O)Nc1cc(N2CCCCC2C(=O)O)ccc1[N+](=O)[O-] (some centres undefined) | 2900 |  | 
28 | COc1cc(C(=O)O)c2c(c1C)OC(=O)c1c(C)cc(O)c(CN3CCC(NC(=O)CO[C@@H]4C[C@H](C)CC[C@H]4C(C)C)CC3)c1O2 | > 15000 |  | 
29 | CC(C)[C@@H]1CC[C@@H](C)C[C@H]1OCC(=O)Nc1cc(N2CC(C(=O)O)C2)ccc1[N+](=O)[O-] | 2900 |  | 
30 | CC(C)[C@@H]1CC[C@@H](C)C[C@H]1OCC(=O)NCc1ccc(NCc2ccccc2S(=O)(=O)O)cc1 | > 15000 |  | 
31 | CC(C)[C@@H]1CC[C@@H](C)C[C@H]1OCC(=O)NCc1ccc(NCc2ccccc2Oc2ccccc2)cc1 | > 15000 |  | 
32 | CC(C)[C@@H]1CC[C@@H](C)C[C@H]1OCC(=O)Nc1cc(N2CCCC2C(=O)O)ccc1[N+](=O)[O-] (some centres undefined) | 2200 |  | 
33 | CC(C)[C@@H]1CC[C@@H](C)C[C@H]1OCC(=O)NCc1ccc(NCc2ccncc2)cc1 | > 15000 |  | 
34 | CC(C)[C@@H]1CC[C@@H](C)C[C@H]1OCC(=O)NCc1ccc(NCc2cc([N+](=O)[O-])ccc2Oc2ccccc2C(=O)O)cc1 | 710 |  | 
